Laboratory results taken from ChEMBL document CHEMBL3045553, “Isolation and antifungal activity of 4-phenyl-3-butenoic acid from Streptomyces koyangensis strain VK-A60” (2005).
Activity calls are given as the source filed them. No cut-off for these calls is given here.

Legend:
[1] = tested on: Colletotrichum orbiculare; assay: […] antifungal activity against Colletotrichum orbiculare on […] assessed as inhibition of anthracnose development at 500 ug/mL; type: functional, organism-based
Phytophthora capsici = assay: Antifungal activity against Phytophthora capsici assessed as inhibition of microbial growth by microtiter broth dilution method; type: functional
Outline: (§1)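 Spore or zoospore suspension, 10 µL, added to wells of a 24-well dish holding 1 mL potato dextrose broth or nutrient broth. Compound dissolved in methanol and tested over 0–100 µg/mL. Plates held at 22–28 °C and read after 2–5 days against an untreated inoculated control. MIC is the lowest concentration with no visible growth.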

Sclerotinia sclerotiorum = assay: Antifungal activity against Sclerotinia sclerotiorum assessed as inhibition of microbial growth by microtiter broth dilution method; type: functional; outline: as §1
Globisporangium ultimum = assay: Antifungal activity against Pythium ultimum assessed as inhibition of microbial growth by microtiter broth dilution method; type: functional; outline: as §1
Xanthomonas vesicatoria = assay: Antibacterial activity against Xanthomonas vesicatoria assessed as inhibition of microbial growth by microtiter broth dilution method; type: functional
Outline: (§2)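 Broth microdilution in 24-well plates. Inoculum of 10⁴ CFU/mL, 10 µL per well, in 1 mL potato dextrose broth or nutrient broth. Compound in methanol, 0–100 µg/mL. Incubated at 22–28 °C for 2–5 days and compared with a compound-free growth control. MIC is the lowest concentration showing no growth.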

Ralstonia solanacearum = assay: Antibacterial activity against Ralstonia solanacearum assessed as inhibition of microbial growth by microtiter broth dilution method; type: functional
Outline: (§3)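 24-well broth dilution. 10 µL of spore or cell suspension went into 1 mL potato dextrose broth or nutrient broth. Bacterial inoculum was 10⁴ CFU/mL. Compound was dissolved in methanol and tested at 0–100 μg/mL. Plates were incubated at 22–28 °C for 2–5 days against a compound-free growth control. MIC was the lowest concentration showing no growth.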

Pyricularia grisea = assay: Antifungal activity against Magnaporthe grisea assessed as inhibition of microbial growth by microtiter broth dilution method; type: functional; outline: as §3
[2] = tested on: Colletotrichum orbiculare; assay: Antifungal activity against Colletotrichum orbiculare assessed as inhibition of microbial growth by microtiter broth dilution method; type: functional; outline: as §1
[3] = tested on: Pectobacterium carotovorum subsp. carotovorum; assay: Antibacterial activity against Pectobacterium carotovorum subsp. carotovorum assessed as inhibition of microbial growth by microtiter broth dilution method; type: functional; outline: as §2
Candida albicans = assay: Antifungal activity against Candida albicans assessed as inhibition of microbial growth by microtiter broth dilution method; type: functional; outline: as §2
[4] = tested on: Fusarium oxysporum f. sp. lycopersici; assay: Antifungal activity against Fusarium oxysporum f. sp. lycopersici assessed as inhibition of microbial growth by microtiter broth dilution method; type: functional; outline: as §1
Alternaria mali = assay: Antifungal activity against Alternaria mali assessed as inhibition of microbial growth by microtiter broth dilution method; type: functional; outline: as §1
Saccharomyces cerevisiae = assay: Antifungal activity against Saccharomyces cerevisiae assessed as inhibition of microbial growth by microtiter broth dilution method; type: functional; outline: as §2
Rhizoctonia solani = assay: Antifungal activity against Rhizoctonia solani assessed as inhibition of microbial growth by microtiter broth dilution method; type: functional; outline: as §1
[5] = tested on: Colletotrichum orbiculare; assay: […] antifungal activity against Colletotrichum orbiculare on two-leaf stage cucumber plant assessed as inhibition of anthracnose development at 100 ug/mL; type: functional, organism-based
Outline: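 Cucumber cv. Baekrokdadaki grown at 28 ± 2 °C. Compound in methanol, diluted in 0.1% Tween 20 to 10–500 µg/mL, sprayed on primary leaves 1 day before inoculation. Inoculum was 10⁶ conidia/mL in 0.05% Tween 20, followed by 24 h in a dew chamber at 28 °C. Lesions/cm² on secondary leaves counted at day 6. 6 plants/treatment, 3 replicates; Tween-only control.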

Cladosporium cucumerinum = assay: Antifungal activity against Cladosporium cucumerinum assessed as inhibition of microbial growth by microtiter broth dilution method; type: functional; outline: as §1
Ilyonectria destructans = assay: Antifungal activity against Ilyonectria radicicola assessed as inhibition of microbial growth by microtiter broth dilution method; type: functional; outline: as §1
Botrytis cinerea = assay: Antifungal activity against Botryotinia fuckeliana assessed as inhibition of microbial growth by microtiter broth dilution method; type: functional; outline: as §1
Bacillus subtilis = assay: Antibacterial activity against Bacillus subtilis subsp. subtilis assessed as inhibition of microbial growth by microtiter broth dilution method; type: functional; outline: as §2

Row | Compound | inhibition [1] | MIC (Phytophthora capsici) | MIC (Sclerotinia sclerotiorum) | MIC (Globisporangium ultimum) | MIC (Xanthomonas vesicatoria) | MIC (Ralstonia solanacearum) | MIC (Pyricularia grisea) | MIC [2] | MIC [3] | MIC (Candida albicans) | MIC [4] | MIC (Alternaria mali) | MIC (Saccharomyces cerevisiae) | MIC (Rhizoctonia solani) | inhibition [5] | MIC (Cladosporium cucumerinum) | MIC (Ilyonectria destructans) | MIC (Botrytis cinerea) | MIC (Bacillus subtilis)
1 | N#Cc1c(Cl)c(Cl)c(Cl)c(C#N)c1Cl | Active |  |  |  |  |  |  |  |  |  |  |  |  |  |  |  |  |  | 
2 | O=C(O)C/C=C/c1ccccc1 | Active | 30 µg/mL | > 100 µg/mL | 0.5 µg/mL | 10 µg/mL | 0.5 µg/mL | 10 µg/mL | 3 µg/mL | 1 µg/mL | > 100 µg/mL | > 100 µg/mL | 30 µg/mL | > 100 µg/mL | 30 µg/mL | Active | 30 µg/mL | 30 µg/mL | > 100 µg/mL | 3 µg/mL
